Fewer inactive variants are shown than the library holds.
B1: tRNA (parent)
chain: GUUCCGUUGGCGUAAUGGUAACGCGUCUCCCUCCUAAGGAGAAGACUGCGGGUUCGAGUCCCGUACGGAACG

Variants of: B1
Assay: yeast fitness relative to wild type (ratio to wild type); higher = fitter; tRNA-Arg(CCU), competitive growth, 37 C, YPD
Procedure, shortened: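 For this measurement, the tRNA-Arg(CCU) gene was varied by chemical synthesis at a 3% per-site mutation rate across 69 sites, and each variant was placed at the native genomic locus in Saccharomyces cerevisiae. The pooled strains went through a 24-hour competition in YPD at 37°C in six parallel replicates, with amplicons from start and end populations read by 100-nucleotide paired-end sequencing. Darwinian fitness relative to wild type followed from the change in each genotype's frequency. Genotypes needed ≥ 100 starting reads, and estimates < 0.5 were set to 0.5.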

Variant | yeast fitness
GUUCCGUUAGUGUAAUGGUAACGCGUCUACCUCCUAAGGAGAAGACUGCGGGUUCGAGUCCCGUACGGAACG | 0.506
GGUCCGUUGGCUUAAUGGUAACGCGUCUCCCUCCUAAGGAGAAGACUGCGGGUUCGAGUCCCGUACGGAACG | 1.15
GUUCCGUUGGCGUAAUGGUAACGCGUCUCCCUCUUAAAGAGAACACUGCGGGUUCGAGUCCCGUACGGAACG | ≤ 0.5
GUUCCGUCGGCGUAAUGGUAACCCGUCUGCCUCCUGAGGAGAAGUCUGCGGGUUCGAGUCCCGUACGGAACG | ≤ 0.5
GUUUCGUUGGCCUAAUGGUAACGCGUCUCCCUCCUAAGGAGAAGCCUGUGGGUUCGAGUCCCGUACGGAACG | ≤ 0.5
GUUCCGUCGGCGUAGUGGUAACGCGUCUCCCUCCUAAGGAGAAGACUGCGGGUUCGAGUCUCGUACGGAACG | 0.628
GUUCCGUUGGCGUAAUGGUAACGUGUCUCCCUCCUAGGGAGAAGUCUGCGGGUUCGAGUCCCGUACGGAACG | 0.562
GUUCCGUUGGCGUAAUGGUAACGCGUGUCCCUCCUAAGGAGAAGAUUGCGGGUUCGAGUUCCGUACGGAACG | 0.626
GUUUCGUUGGCGUAAUGGUAACGCGUCUCCCUCCUAAGGAGAAGACUGCGGGUUCGAGUCCCGUGUGGAACG | 0.787
GUUUCGUUGGCGUAUUGGUAACGCGUCUCCCUCCUAAGGAGCAGACAGCGGGUUCGAGUCCCGUGCGGAACG | ≤ 0.5
GUUCCGUUGGCGUAAUGGUAACGCGUCUCCCUCCAAAGGAGAAGACUGCGGGUUCGAGUGCCGUACUGAACG | ≤ 0.5
GUUCCGUUGGCGUAAUGGUAACGUGUCGCCCUGUUGAGGGGAAGACUGCGGGUUCGAGUCCCGUACGGAACG | 0.596
GUUACGUUGGCGUAAUGGUAACGCGUCUCCCUCCUAAGGAGAAGACCGCGGGUUCGAGUCCCGUACGGACCG | 0.749
GUUCCGUUGGCGUAAUGGUAACGCGUCUCCCACCUAAGGAGAAGACUGUGGGUUCGAGUCCCGUACGGAACG | 0.78
GUUGCGUUGCCGUAAUGGUAACGUGUCUCCCUCUUUAGGAGAAGAAUGCGGGUUCGAGUCCCGUACGGAACG | ≤ 0.5
GUUCCGUUGGCGUAAUGCUAACGCGACUCCCUCCUAAGGAGAAGACUGCGGGUUGGAGUCCCGUACGGAACG | ≤ 0.5
GUUCCGUGGGCGUAAUGGUAACGCGUCUCCCUCCCAAGGAGAAGACUGCGGGUUCGAGUCCCGUACGGAACG | 0.767
GUUCCGUUGGCGUAAUGGUAACGCGUAUCCCUCCUAAGGAGAAGACUGCGGGUUCGAGUCCCGUUCCGAACG | 0.613
GUUCCGUUGGCGUAAUGGUAACGCGUCUCCCUCAUACGGAGAAGACUGCGGGUUCGAGUCCCCUACGGAACG | ≤ 0.5

Variant | yeast fitness
GUUCCGUUGGCGUAGUGGUAACGCGUCUCCCUCCUAAGGAGAUGACUGCGGGUUCGAGUCCCGUACGGAACG | 0.925
GUUCGGUUGGUGUUAUGGUAACGCGUCUCCCUCCUAUGGAGAAGCCUGCGGGUUCGAGUCCCGUACGGAACG | ≤ 0.5
GUUCCGUUGGCGUAAUGGUAACGCGUCUCUCUCCUAAGGAGAAGAAUGCGGGUUCGAGUCCUGUACGGAACG | 0.852
GUUCCGUUGGCGUUAUGGUAACGCGUCUCCCUCCUACGGAGAAGACUGCGGGUUCGAGUCCAGUAAGGAACG | 0.574
GUUUCGUUGGCGUAAUGGUAACGCGUCUCCCUCGUAAGGAGAAGACUGGGGGUUCGAGUCCCGUACGCAACG | ≤ 0.5
GUUCCGUUGGCGUAAUGGUAACGCGUCUCCCUCCCAAGGAGAAGACUGCGGGUUCGAGUCCCGGAGGGAACG | ≤ 0.5
GUUCCGUUGGCGUAAUGGUAACGCGUCACACUCCUAAGGAGAAGACUGCGGGUUCGAGUCCCGUACGGAACG | 0.759
GUUCGGUUGGCGUAAUGGUAACGCGUCUCCCUCCUAAGGAGAAGACUGCGGGUUCAAGUCCGGUACGGAACG | 0.543
GUUCCGUUGGUGUAAUGGUAAGGCGUCUCCCUCCUGAGGAGAAGACUGCGGGUUCGAGUCCCGUUCGGAACG | 0.554
GGUCCGUUGGCGUAAUGGUAACGCGUCUCCUUCCUACGGAGAAGACUGCGGGUUCGAGUCCCGUACGGAACG | 0.56
GUUCAGUUCGCGUAAUGGUAUCGCGUCUCCCUCCUAAGGAGAAGACUGCGGGUUCGAGUCCCGUACGGAACG | ≤ 0.5
GUUGCGUUGGCGUAAUGGUAACGCGUCUCCCUCCUAAGGAGAAGACUGCGGGUUCCAGUCCCGUACGGAACG | 0.699
GUUCGGUCGGCAUAAUGGUAACGCGUCUCCCUCCUAAGGAGAAGAUUGCGGGUUCGAGUCCCGUACGAAACG | ≤ 0.5
GUUCCGUUCGCGUAAUGGUAACGCGUCUCCCUCCUAAGGAGAAGACUGCGGCUUCGAGUACCGUACGGAACG | ≤ 0.5
GUCCCGUUGGCGUAAUGGUAACGCGUCUCCUUCCUAAGGAGAAGACUGCGGGUUCGAGUCACGUACGGAACG | 0.567
GUUCCGUUGGCGUAAUGGUAACGGGUCUCCCUCCUAAGGAGAAGACUGGGGGUUCAAGUCCCGUACGGAACG | 0.574
GUUCCGUUGGCGUAAUGGUAAUCCGCCUCACUCCUAAGGAGAAGACUGCGGGUUCGAGUCCCGUACGGAACG | 0.507
GUUCCGUUAGCGUAAUGGUAACGCGUCUCCCUCCUCAGGAGAAGACUGAGGGUUUGGGUCCCGUACGGUACG | ≤ 0.5

Source: the RNAGym collection of RNA variant scans (doi:10.1126/science.aae0568)
